Laboratory results: ChEMBL document CHEMBL1128522, “Phosphinic acid analogues of GABA. 2. Selective, orally active GABAB antagonists” (J Med Chem, 1995)

How the values were obtained:
[1] = target: Gamma-aminobutyric acid type B receptor subunit 1 (Rattus norvegicus, UniProt Q9Z0U4); test: Inhibition of binding of [3H]CGP-27492 to gamma-aminobutyric acid type B receptor of rat cortex.
Rattus norvegicus [2] = species on record: Rattus norvegicus; test: The compound was tested for enhancement of electrically induced release of [3H]GABA from rat cortical slices.; assay type: functional
How it was run: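 Rat cerebral cortex slices were electrically stimulated at 2 Hz, and the increase in GABA release was measured in quadruplicate. EC150, the concentration giving a 50% increase in GABA release, came from computer-aided curve fitting. Where no EC150 was given, the value is the percent increase at 10^-4 M or 10^-5 M.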

Rattus norvegicus [3] = species on record: Rattus norvegicus; test: Enhanced electrically induced release of [3H]GABA from rat cortical slices; agonist; assay type: functional; details: filed as agonist
How it was run: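 Electrically stimulated rat cerebral cortex slices at 2 Hz; [3H]GABA release measured. EC150 is the concentration giving a 50% increase in GABA release, obtained by computer-aided curve fitting. Run in quadruplicate; no standard deviations computed because curve slopes varied. Some entries are instead percent increase at a single concentration of 10^-4 or 10^-5 M.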

[4] = target: Histamine H1 receptor (Homo sapiens) (UniProt P35367); test: Inhibition of [3H]doxepine binding to histamine-1 receptor of central nervous system.; details: concentration not given here
Chain of Histamine H1 receptor (Homo sapiens) (P35367 whole entry): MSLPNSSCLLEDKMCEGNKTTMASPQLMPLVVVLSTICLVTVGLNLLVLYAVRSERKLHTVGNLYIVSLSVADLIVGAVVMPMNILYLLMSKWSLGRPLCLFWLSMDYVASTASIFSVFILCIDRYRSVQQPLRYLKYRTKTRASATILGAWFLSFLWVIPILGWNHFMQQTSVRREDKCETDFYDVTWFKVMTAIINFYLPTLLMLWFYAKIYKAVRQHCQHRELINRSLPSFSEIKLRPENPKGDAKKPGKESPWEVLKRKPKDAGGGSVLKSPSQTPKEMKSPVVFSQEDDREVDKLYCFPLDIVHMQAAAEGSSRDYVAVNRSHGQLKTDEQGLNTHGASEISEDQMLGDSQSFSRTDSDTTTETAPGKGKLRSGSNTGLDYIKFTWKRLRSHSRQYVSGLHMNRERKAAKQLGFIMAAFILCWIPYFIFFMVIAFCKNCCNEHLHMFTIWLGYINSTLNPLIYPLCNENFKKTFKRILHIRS

[5] = target: Histamine H2 receptor (Homo sapiens) (UniProt P25021); test: Inhibition of [3H]tiotidine binding to histamine 2 receptor of central nervous system; details: concentration not given here
Chain of Histamine H2 receptor (Homo sapiens) (P25021 whole entry): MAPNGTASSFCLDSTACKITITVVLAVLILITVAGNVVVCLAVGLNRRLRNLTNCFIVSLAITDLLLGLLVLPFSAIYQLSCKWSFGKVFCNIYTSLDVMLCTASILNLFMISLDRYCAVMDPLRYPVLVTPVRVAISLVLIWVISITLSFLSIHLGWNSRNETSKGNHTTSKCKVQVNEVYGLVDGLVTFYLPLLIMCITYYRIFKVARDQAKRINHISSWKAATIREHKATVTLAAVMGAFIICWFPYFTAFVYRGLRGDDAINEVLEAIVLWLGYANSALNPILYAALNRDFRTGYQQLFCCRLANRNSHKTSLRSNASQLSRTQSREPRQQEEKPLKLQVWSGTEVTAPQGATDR

[6] = Inhibition of [3H]DCKA binding to N-methyl-D-aspartate glutamate receptor 1 of central nervous system; details: concentration not given here
[7] = target: Glutamate receptor ionotropic kainate (Homo sapiens) (UniProt P39086+Q16478+Q16099+Q13002+Q13003); test: Inhibition of [3H]kainate binding to Ionotropic glutamate receptor kainate of central nervous system; assay type: protein-complex assay; details: concentration not given here
[8] = Inhibition of [3H]5-HT binding to 5-hydroxytryptamine 1 receptor of central nervous system; details: concentration not given here
[9] = target: Glutamate receptor ionotropic AMPA (Homo sapiens) (UniProt P48058+P42263+P42262+P42261); test: Inhibition of [3H]-AMPA binding to Quisqualate receptor of central nervous system; assay type: protein-complex assay; details: concentration not given here

Chain of Gamma-aminobutyric acid type B receptor subunit 1 (Q9Z0U4 whole entry): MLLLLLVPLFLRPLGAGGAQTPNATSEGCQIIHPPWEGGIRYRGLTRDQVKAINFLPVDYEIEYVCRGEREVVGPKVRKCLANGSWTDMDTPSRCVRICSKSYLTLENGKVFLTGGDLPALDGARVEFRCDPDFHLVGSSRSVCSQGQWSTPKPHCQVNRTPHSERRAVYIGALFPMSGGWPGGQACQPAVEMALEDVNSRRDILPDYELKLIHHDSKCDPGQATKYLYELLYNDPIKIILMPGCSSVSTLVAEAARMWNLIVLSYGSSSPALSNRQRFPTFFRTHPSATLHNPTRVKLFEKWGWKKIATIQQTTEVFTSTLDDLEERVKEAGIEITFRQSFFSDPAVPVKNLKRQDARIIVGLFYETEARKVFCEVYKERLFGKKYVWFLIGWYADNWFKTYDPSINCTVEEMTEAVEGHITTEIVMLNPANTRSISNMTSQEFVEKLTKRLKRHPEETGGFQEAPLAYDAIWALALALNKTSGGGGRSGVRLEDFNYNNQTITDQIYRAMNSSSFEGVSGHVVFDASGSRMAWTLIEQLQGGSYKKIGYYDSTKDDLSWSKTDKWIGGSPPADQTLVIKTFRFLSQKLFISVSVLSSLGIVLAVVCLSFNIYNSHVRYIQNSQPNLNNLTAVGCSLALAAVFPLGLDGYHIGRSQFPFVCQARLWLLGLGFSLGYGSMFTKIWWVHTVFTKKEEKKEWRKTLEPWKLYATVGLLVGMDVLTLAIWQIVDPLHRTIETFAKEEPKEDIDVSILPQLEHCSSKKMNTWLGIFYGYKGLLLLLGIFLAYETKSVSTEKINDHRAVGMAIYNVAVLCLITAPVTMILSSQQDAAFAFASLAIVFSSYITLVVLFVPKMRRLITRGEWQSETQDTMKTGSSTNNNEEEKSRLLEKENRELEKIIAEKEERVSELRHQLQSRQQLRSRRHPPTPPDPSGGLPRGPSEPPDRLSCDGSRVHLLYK

Row | SMILES | IC50 [1] | EC150 (Rattus norvegicus [2]) | also measured
1 | NCC(=O)CP(=O)(O)CC1CCCCC1 | 50 µM | 5 µM | –
2 | CCCC(F)(F)P(=O)(O)CCCN | 22 µM | 115 µM | –
3 | NCCCP(=O)(O)Cc1ccccc1 | 10 µM | 5 µM | –
4 | CCCCP(=O)(O)CC(O)CN (stereo not drawn) | 29 µM | 8 µM | –
5 | NCCCP(=O)(O)C1CCCCO1 (stereo not drawn) | 39 µM | 144 µM | –
6 | NCCCP(=O)(O)CCCN | 29 µM | – | –
7 | CCCCP(=O)(O)C(C)CCN (stereo not drawn) | 341 µM | 8 µM | –
8 | NC[C@@H](O)CP(=O)(O)CC1CCCCC1 | 6 µM | 4 µM | –
9 | CP(=O)(O)CC(O)(CN)c1ccc(Cl)cc1 (stereo not drawn) | 6 µM | 30 µM | –
10 | NCCC[PH](=O)O | 0.005 µM | – | EC150 (Rattus norvegicus [3]): Agonist
11 | NCCCP(=O)(O)C(O)c1ccccc1 (stereo not drawn) | 8 µM | 10 µM | –
12 | CCOC(OCC)P(=O)(O)C[C@@H](O)CN | 12 µM | 11 µM | –
13 | CCCOC(OCCC)P(=O)(O)CCCN | 28 µM | 60 µM | –
14 | NCCCP(=O)(O)CCc1ccccc1 | 10 µM | 60 µM | –
15 | CCOC(OCC)P(=O)(O)CC(CN)c1ccc(Cl)cc1 (stereo not drawn) | 21 µM | 11 µM | –
16 | NCCCP(=O)(O)Cc1ccc(F)cc1 | 52 µM | 10 µM | –
17 | NC[C@H](O)CP(=O)(O)Cc1ccccc1 | 5 µM | 5 µM | –
18 | NCCCP(=O)(O)CC1CCCCC1 | 4 µM | 3 µM | –
19 | CCCCP(=O)(O)CC(C)(O)CN (stereo not drawn) | 45 µM | – | –
20 | CCCP(=O)(O)CCCN | 16 µM | 30 µM | –
21 | NCCCP(=O)(O)CCC1CCCCO1 (stereo not drawn) | 2 µM | 30 µM | –
22 | CCCCP(=O)(O)CC(O)(CN)c1ccc(Cl)cc1 (stereo not drawn) | 7 µM | 45 µM | –
23 | NCC(O)CP(=O)(O)Cc1ccccc1 (stereo not drawn) | 8 µM | 4 µM | –
24 | CCCCCCP(=O)(O)CCCN | 20 µM | 14 µM | –
25 | CCCCP(=O)(O)C(O)CCN (stereo not drawn) | 37 µM | – | –

Row | SMILES | IC50 [1] | EC150 (Rattus norvegicus [2]) | also measured
26 | CC(C)(C)P(=O)(O)CCCN | 73 µM | – | –
27 | NC[C@@H](O)CP(=O)(O)Cc1ccccc1 | 32 µM | 11 µM | –
28 | NCCCP(=O)(O)CC(O)CNC(=O)c1ccccc1C(N)=O (stereo not drawn) | 2 µM | 9 µM | –
29 | NCCCP(=O)(O)Cc1ccccn1 | 6 µM | 30 µM | –
30 | NCC(O)CP(=O)(O)CC1CCCCC1 (stereo not drawn) | 5 µM | 8 µM | –
31 | CC(C)CP(=O)(O)CCCN | 14 µM | 98 µM | –
32 | CCCCP(=O)(O)CC(=O)CN | – | 6 µM | –
33 | CCOC(OCC)P(=O)(O)CC(O)CN (stereo not drawn) | 16 µM | 9 µM | –
34 | NCCCP(=O)(O)CC1CCCCO1 (stereo not drawn) | 32 µM | 12 µM | –
35 | NCCCP(=O)(O)CCC1CCCCC1 | 2 µM | 13 µM | –
36 | CP(=O)(O)CC(CN)c1ccc(Cl)cc1 (stereo not drawn) | 9 µM | 28 µM | –
37 | CCCC(O)P(=O)(O)CCCN (stereo not drawn) | 18 µM | 44 µM | –
38 | CP(=O)(O)CCCN | – | – | EC150 (Rattus norvegicus [3]): Agonist
39 | CCP(=O)(O)CCCN | 2 µM | 118 µM | –
40 | NCC(=O)CP(=O)(O)CC1CC1 | 14 µM | 3 µM | –
41 | NCCCP(=O)(O)c1ccccc1 | 126 µM | – | –
42 | NCCCP(=O)(O)C1CCCO1 (stereo not drawn) | 34 µM | 89 µM | –
43 | NC[C@H](O)CP(=O)(O)CC1CCCCC1 | 5 µM | 2 µM | –
44 | CCCCOC(OCCCC)P(=O)(O)CCCN | 20 µM | 300 µM | –
45 | CCOC(OCC)P(=O)(O)CCCN | 27 µM | 30 µM | –
46 | CC(C)OC(OC(C)C)P(=O)(O)CCCN | 18 µM | 47 µM | –
47 | NCCCP(=O)(O)CC1CC1 | 37 µM | 53 µM | –
48 | CC(=O)CCP(=O)(O)CCCN | 1 µM | 4 µM | –
49 | NCCCP(=O)(O)CN | 50 µM | 2 µM | –
50 | CCCCP(=O)(O)CCCN [SGS-742] | – | 38 µM | inhibition [4]: 7%; inhibition [5]: 6%; inhibition [6]: 16%; inhibition [7]: 8%; inhibition [8]: 2%; inhibition [9]: 7%
